Measurements: ChEMBL document CHEMBL1926551, “Design, synthesis and in vitro evaluation of novel chroman-4-one, chroman, and 2H-chromene derivatives as human rhinovirus capsid-binding inhibitors” (Bioorg Med Chem, 2011)
The source made the active and inactive calls. No cut-off for these calls is given here.

What was measured:
[1] = Cytotoxicity against human HeLa cells after 3 days by microscopic analysis; format: cell-based; details: read-out: MNCC
How it was run: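 HeLa cells exposed to twofold compound dilutions for 3 days at 37 °C and morphology scored microscopically on day 3. The MNTC is the highest concentration leaving morphology and viability unchanged in 100% of cells.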

[2] = Cytotoxicity against human HeLa cells after 3 days by XTT based ELISA reader; format: cell-based; details: read-out: TC50
How it was run: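 HeLa cells seeded at 2 × 10^3 cells/well in growth medium (MEM, 8% FCS) with twofold compound dilutions from the maximum soluble concentration, triplicate wells. Matched ethanol controls were run. Plates were held 3 days at 37 °C, 5% CO2, then XTT was added (final 0.15 mg/mL) for 4 h.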

[3] = tested on: rhinovirus A1B; assay: Antiviral activity against Human rhinovirus 1B infected in human HeLa cells assessed as inhibition of virus induced-plaque formation after 3 days by neutral red-based plaque reduction assay; format: functional, organism-based; details: Rhinovirus A, 72 h
How it was run: (§1)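 HeLa (Ohio) monolayers infected with virus giving about 100 plaques/well and adsorbed 1 h at 33 °C. The inoculum was removed and cells were overlaid with plaque medium ± fourfold compound dilutions, starting from the maximum non-cytotoxic concentration (MNTC). After 3 days at 33 °C, cells were stained with neutral red (0.2 mg/mL in PBS, pH 7.4) and plaques counted, triplicate wells.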

[4] = Therapeutic index, ratio of TC50 for human HeLa cells to IC50 for Human rhinovirus 1B infected in human HeLa cells; format: cell-based; details: read-out: TI
How it was run: (§2)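 Therapeutic index calculated as HeLa TC50 (XTT, 3 days) divided by the plaque-reduction IC50 for the respective serotype.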

[5] = tested on: rhinovirus B14; assay: Antiviral activity against Human rhinovirus 14 infected in human HeLa cells assessed as inhibition of virus induced-plaque formation after 3 days by neutral red-based plaque reduction assay; format: functional, organism-based; details: Rhinovirus B, 72 h
How it was run: as §1, with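 “wells. IC50 came from % plaque reduction vs log dose; where 50% was not reached, % inhibition at the MNTC was reported.” for “wells.”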

[6] = Therapeutic index, ratio of TC50 for human HeLa cells to IC50 for Human rhinovirus 14 infected in human HeLa cells; format: cell-based; details: read-out: TI; how it was run: as §2
[7] = tested on: rhinovirus B14; assay: Antiviral activity against Human rhinovirus 14 infected in human HeLa cells assessed as inhibition of virus induced-plaque formation at 25 uM after 3 days by neutral red-based plaque reduction assay; format: functional; details: Rhinovirus B, 72 h; how it was run: as §1
[8] = tested on: rhinovirus B14; assay: Antiviral activity against Human rhinovirus 14 infected in human HeLa cells assessed as inhibition of virus induced-plaque formation at 12.5 uM after 3 days by neutral red-based plaque reduction assay; format: functional; details: Rhinovirus B, 72 h
How it was run: as §1, with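 “wells. IC50 came from % plaque reduction vs log dose; where 50% was not reached, % inhibition at the MNTC was reported.” for “wells.”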

[9] = Ratio of IC50 for Human rhinovirus 1B to IC50 for Human rhinovirus 14; format: functional
[10] = tested on: rhinovirus A1B; assay: Antiviral activity against Human rhinovirus 1B assessed as reduction in infectivity titers at 42 uM after 1 hr using HeLa cell monolayers by plaque assay (reference value: 5.33 * 10^6 PFU/mL); format: functional
How it was run: (§3)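 HRV 1B suspension at high titre incubated ± 42 µM compound for 1 h at 33 °C. It was then serially diluted 10-fold to reach non-inhibitory free compound levels, and infectivity was titrated by plaque assay on HeLa monolayers.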

[11] = tested on: rhinovirus A1B; assay: Antiviral activity against Human rhinovirus 1B in human HeLa cell monolayers assessed as reduction of viral infectivity at 42 uM at pH 5 pre-treated for 1 hr before mild acid treatment measured after 30 mins by plaque assay (reference value: 3.8 log PFU/mL); format: functional
[12] = tested on: rhinovirus A1B; assay: Antiviral activity against Human rhinovirus 1B in human HeLa cell monolayers assessed as reduction of viral infectivity at 42 uM at 56 degC pre-treated for 1 hr before thermal treatment measured after 20 mins by plaque assay (reference value: 2.9 log PFU/mL); format: functional
[13] = tested on: rhinovirus A1B; assay: Antiviral activity against Human rhinovirus 1B infected in human HeLa cells assessed as reduction of viral yield at 42 uM treated together with viral inoculum after 10 hrs by neutral red-based plaque reduction assay; format: functional; details: Rhinovirus A
How it was run: (§4)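 One-step growth: confluent HeLa monolayers infected with HRV 1B at MOI 5. Virus bound 1 h at 4 °C, then washed thrice with cold PBS; cultures were incubated at 33 °C to 10 h p.i. 42 µM compound was present either during binding only or throughout binding plus replication. Cultures were freeze-thawed three times, clarified, and yield titrated by plaque assay on HeLa.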

[14] = tested on: rhinovirus A1B; assay: Antiviral activity against Human rhinovirus 1B infected in human HeLa cells assessed as reduction of viral yield at 42 uM at 4 degC treated immediately after viral adsorption after 1 hr by neutral red-based plaque reduction assay; format: functional, organism-based
[15] = tested on: rhinovirus A1B; assay: Antiviral activity against Human rhinovirus 1B infected in human HeLa cells assessed as reduction of viral yield at 42 uM treated 15 mins after viral adsorption measured after 10 hrs by neutral red-based plaque reduction assay; format: functional; details: Rhinovirus A
[16] = tested on: rhinovirus A1B; assay: Antiviral activity against Human rhinovirus 1B infected in human HeLa cells assessed as reduction of viral yield at 42 uM treated 30 mins after viral adsorption measured after 10 hrs by neutral red-based plaque reduction assay; format: functional; details: Rhinovirus A
[17] = tested on: rhinovirus A1B; assay: Antiviral activity against Human rhinovirus 1B infected in human HeLa cells assessed as reduction of viral yield at 42 uM treated 45 mins after viral adsorption measured after 10 hrs by neutral red-based plaque reduction assay; format: functional; details: Rhinovirus A
[18] = tested on: rhinovirus A1B; assay: Antiviral activity against Human rhinovirus 1B infected in human HeLa cells assessed as reduction of viral yield at 42 uM treated 60 mins after viral adsorption measured after 10 hrs by neutral red-based plaque reduction assay; format: functional; details: Rhinovirus A
[19] = tested on: rhinovirus A1B; assay: Antiviral activity against Human rhinovirus 1B infected in human HeLa cells assessed as reduction of viral yield at 42 uM treated 2 hrs after viral adsorption measured after 10 hrs by neutral red-based plaque reduction assay; format: functional; details: Rhinovirus A
[20] = tested on: rhinovirus A1B; assay: Antiviral activity against Human rhinovirus 1B infected in human HeLa cells assessed as reduction of viral yield at 42 uM treated 4 hrs after viral adsorption measured after 10 hrs by neutral red-based plaque reduction assay; format: functional; details: Rhinovirus A
[21] = tested on: rhinovirus A1B; assay: Antiviral activity against Human rhinovirus 1B infected in human HeLa cells assessed as reduction of viral yield at 42 uM treated 6 hrs after viral adsorption measured after 10 hrs by neutral red-based plaque reduction assay; format: functional; details: Rhinovirus A
[22] = tested on: rhinovirus A1B; assay: Antiviral activity against Human rhinovirus 1B infected in human HeLa cells assessed as reduction of viral yield at 42 uM treated before viral adsorption measured after 10 hrs by neutral red-based plaque reduction assay; format: functional; details: Rhinovirus A
[23] = tested on: rhinovirus A1B; assay: Antiviral activity against Human rhinovirus 1B infected in human HeLa cells assessed as reduction of viral yield at 42 uM treated during viral adsorption measured after 10 hrs by neutral red-based plaque reduction assay; format: functional; details: Rhinovirus A; how it was run: as §4
[24] = tested on: rhinovirus A1B; assay: Antiviral activity against Human rhinovirus 1B infected in human HeLa cells assessed as reduction of viral yield at 42 uM treated at the end of viral adsorption followed by washout after 30 mins to 1 hr measured after 10 hrs by neutral red-based plaque reduction assay; format: functional; details: Rhinovirus A
[25] = tested on: rhinovirus A1B; assay: Antiviral activity against Human rhinovirus 1B infected in human HeLa cells assessed as reduction of viral yield at 42 uM treated at the end of viral adsorption measured after 10 hrs by neutral red-based plaque reduction assay; format: functional, organism-based; details: TDE = time-dependent effect
[26] = tested on: rhinovirus A1B; assay: Antiviral activity against Human rhinovirus 1B infected in human HeLa cells assessed as reduction of viral yield at 42 uM treated at the end of viral adsorption followed by washout after 6 hrs measured after 10 hrs by neutral red-based plaque reduction assay; format: functional; details: Rhinovirus A
[27] = tested on: rhinovirus A1B; assay: Antiviral activity against Human rhinovirus 1B infected in human HeLa cells measured after dilution; format: functional, organism-based; how it was run: as §3

Compound | MNTC at 72 h [1] [µM] | CC50 at 72 h [2] [µM] | IC50 [3] [µM] | selectivity ratio [4] | IC50 [5] [µM] | selectivity ratio [6] | further results
O=C1/C(=C/C#Cc2ccccc2)COc2ccc(Cl)cc21 | 50 | 75 | 7.89 | 9.51 | 30.4 | 2.47 | 
C1=C(/C=C/Cc2ccccc2)COc2ccccc21 | 50 | 75 | 13.6 | 5.52 | 11.1 | 6.76 | 
Clc1ccc(C/C=C/C2=Cc3cc(Cl)ccc3OC2)cc1 | 25 | 100 | 9.73 | 10.3 |  |  | inhibition at 25 µM [7]: 27%
O=C1/C(=C/C#Cc2ccccc2)COc2ccccc21 | 25 | 50 | 9.3 | 5.38 | 20 | 2.5 | 
Clc1ccc(/C=C/C=C2\COc3ccccc3C2)cc1 | 25 | 50 | 1.39 | 36 | 6.02 | 8.31 | 
Fc1ccc2c(c1)C/C(=C/C=C/c1ccccc1)CO2 | 50 | 75 | 5.57 | 13.5 | 36.5 | 2.05 | 
C(/C=C/c1ccccc1)=C1/COc2ccccc2C1 | 50 | 100 | 0.99 | 101 | 47.6 | 2.1 | 
O=C1/C(=C/C=C/c2ccccc2)COc2ccccc21 | 12.5 | 25 | 0.85 | 29.4 |  |  | inhibition at 12.5 µM [8]: 7.2%
Clc1ccc2c(c1)C/C(=C/C=C/c1ccccc1)CO2 | 25 | 50 | 2.79 | 17.9 |  |  | inhibition at 25 µM [7]: 30.3%
O=C1/C(=C/C=C/c2ccccc2)COc2ccc(Cl)cc21 | 25 | 50 | 0.99 | 50.5 |  |  | inhibition at 25 µM [7]: 48.6%
O=C1/C(=C/C=C/c2ccccc2)COc2ccc(F)cc21 | 25 | 50 | 4.98 | 10 | 17 | 2.94 | 
O=C1/C(=C/C=C/c2ccc(Cl)cc2)COc2ccc(Cl)cc21 | 12.5 | 25 | 3.35 | 7.46 | 1.42 | 17.6 | Ratio IC50 [9]: 2
O=C1/C(=C/C=C/c2ccc(Cl)cc2)COc2ccccc21 | 25 | 50 | 2.54 | 19.7 |  |  | inhibition at 25 µM [7]: 17.1%
Clc1ccc(/C=C/C=C2\COc3ccc(Cl)cc3C2)cc1 | 12.5 | 25 | 11.5 | 2.18 | 8.27 | 3.02 | 
Clc1ccc(C/C=C/C2=Cc3ccccc3OC2)cc1 | 50 | 100 | 3.61 | 27.7 | 45.1 | 2.22 | 
Clc1ccc2c(c1)C=C(/C=C/Cc1ccccc1)CO2 | 12.5 | 25 | 0.42 | 59.5 |  |  | inhibition at 12.5 µM [8]: 23%; PFU/ml [10]: 5110000; log10PFU/ml [11]: 2.8; log10PFU/ml [12]: 1.8; inhibition at 42 µM [13]: 88.5%; inhibition [14]: Active; inhibition at 42 µM [15]: > 80%; inhibition at 42 µM [16]: > 80%; inhibition at 42 µM [17]: > 80%; inhibition at 42 µM [18]: > 80%; inhibition at 42 µM [19]: 31%; inhibition at 42 µM [20]: 12%; inhibition at 42 µM [21]: 1%; inhibition at 42 µM [22]: 6%; inhibition at 42 µM [23]: 16%; inhibition at 42 µM [24]: 35%; inhibition [25]: tde; inhibition at 42 µM [26]: 93%; Activity [27]: inactive
